Assay results of several laboratories.
In brackets after ≈: the same amount, converted by molar mass.
Organism: Cryptococcus neoformans

`O=C(CCCCCCCC[P+](c1ccccc1)(c1ccccc1)c1ccccc1)Nc1cc(O)c(O)c(O)c1.[Br-]` has an MIC of 8 µg/mL (microbial growth; broth dilution; ATCC208821; 24 h).
`OCCN1CCN(CCCN2c3ccccc3Sc3ccc(Cl)cc32)CC1` has an MIC of 16 µg/mL (microbial growth; broth dilution).
The IC50 of `C#CCCCCCCCCCCCC(O)CC(O)CO` (stereo not drawn) is reported as 8 µg/mL (≈ 28.1 µM) (microbial growth; broth dilution; ATCC90113).
`Cc1occc(=O)c1O` gave an MIC of greater than 100 µM (microbial growth; broth dilution; 48 h).
`C[C@@H]1[C@H](O)[C@@H](C)/C=C/C=C/C=C/C=C/C=C/C=C/C=C/[C@H](O[C@@H]2O[C@H](C)[C@@H](O)[C@H](N)[C@@H]2O)C[C@@H]2O[C@](O)(C[C@@H](O)C[C@@H](O)[C@H](O)CC[C@@H](O)C[C@@H](O)CC(=O)O[C@H]1C)C[C@H](O)[C@H]2C(=O)O` has an IC50 of 0.69 µg/mL (≈ 0.747 µM) (microbial growth; broth dilution; ATCC90113).
`O=C(CCc1cc(O)c(O)c(O)c1)NCCCCCCCC[P+](c1ccccc1)(c1ccccc1)c1ccccc1.[Br-]` has an MIC of greater than 32 µg/mL (microbial growth; broth dilution; ATCC208821; 24 h).
With `C#CCCCCCCCCC=CCC(O)CC(O)CO` (stereo not drawn) the IC50 was greater than 8 µg/mL (microbial growth; broth dilution; ATCC90113).
`OC(Cn1cncn1)(Cn1cncn1)c1ccc(F)cc1F` has an MIC of 8 µg/mL (microbial growth; broth dilution; ATCC208821; 24 h).
`C[C@@H]1[C@H](O)[C@@H](C)/C=C/C=C/C=C/C=C/C=C/C=C/C=C/[C@H](O[C@@H]2O[C@H](C)[C@@H](O)[C@H](N)[C@@H]2O)C[C@@H]2O[C@](O)(C[C@@H](O)C[C@@H](O)[C@H](O)CC[C@@H](O)C[C@@H](O)CC(=O)O[C@H]1C)C[C@H](O)[C@H]2C(=O)O` gave an MFC of 0.68 µM (≈ 0.628 µg/mL) (microbial killing; ATCC90113).
